In brackets after ≈: the same amount, converted by molar mass.
Tested on: Candida albicans
Assay: Antifungal activity against Candida albicans ATCC 64124 incubated for 48 hrs by modified CLSI M27-A3 protocol based method
Format: functional
Conditions: ATCC 64124, 48 h

Compound	MIC50 [µM]
CCCCCCC(O)(Cn1cncn1)c1ccc(Cl)cc1 (centres undefined)	102 (≈ 31.3 µg/mL)
CCCCCC(O)(Cn1cncn1)c1ccc(F)cc1F (centres undefined)	26.4 (≈ 7.8 µg/mL)

Tested on: Candida albicans
Assay: Antifungal activity against ITC and FLC-susceptible Candida albicans ATCC MYA-2876 incubated for 48 hrs by modified CLSI M27-A3 protocol based method
Format: functional
Conditions: ATCC MYA-2876, 48 h
In short: (§1)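 Because these Candida strains show trailing growth, MIC-2 was read, meaning 50% growth inhibition. Caspofungin and voriconazole were tested here; other controls came from earlier work.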

Compound	MIC50 [µM]
CCCCCCC(O)(Cn1cncn1)c1ccc(Cl)cc1 (centres undefined)	25.3 (≈ 7.79 µg/mL)
CCCCCC(O)(Cn1cncn1)c1ccc(F)cc1F (centres undefined)	26.4 (≈ 7.8 µg/mL)

Tested on: Candida albicans
Assay: Antifungal activity against ITC and FLC-susceptible Candida albicans ATCC MYA-2310 incubated for 48 hrs by modified CLSI M27-A3 protocol based method
Format: functional
Conditions: ATCC MYA-2310, 48 h

Compound	MIC50 [µM]
CCCCCCC(O)(Cn1cncn1)c1ccc(Cl)cc1 (centres undefined)	102 (≈ 31.3 µg/mL)
CCCCCC(O)(Cn1cncn1)c1ccc(F)cc1F (centres undefined)	26.4 (≈ 7.8 µg/mL)

Tested on: Candida albicans
Assay: Antifungal activity against ITC and FLC-resistant Candida albicans ATCC MYA-1003 incubated for 48 hrs by modified CLSI M27-A3 protocol based method
Format: functional
Conditions: ATCC MYA-1003, 48 h
In short: as §1

Compound	MIC50 [µM]
CCCCCCC(O)(Cn1cncn1)c1ccc(Cl)cc1 (centres undefined)	6.3 (≈ 1.94 µg/mL)
CCCCCC(O)(Cn1cncn1)c1ccc(F)cc1F (centres undefined)	6.6 (≈ 1.95 µg/mL)

Tested on: Nakaseomyces glabratus
Assay: Antifungal activity against Candida glabrata ATCC 2001 incubated for 48 hrs by modified CLSI M27-A3 protocol based method
Format: functional
Conditions: ATCC 2001, 48 h

Compound	MIC50 [µM]
CCCCCCC(O)(Cn1cncn1)c1ccc(Cl)cc1 (centres undefined)	> 102
CCCCCC(O)(Cn1cncn1)c1ccc(F)cc1F (centres undefined)	26.4 (≈ 7.8 µg/mL)

Tested on: Pichia kudriavzevii
Assay: Antifungal activity against Candida krusei ATCC 6258 incubated for 48 hrs by modified CLSI M27-A3 protocol based method
Format: functional
Conditions: ATCC 6258, 48 h, read-out: MIC100
In short: (§2)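 For C. albicans ATCC 10231, C. krusei ATCC 6258 and C. parapsilosis ATCC 22019, MIC-0 was read, meaning complete growth inhibition. For azole controls, MIC-2 (50% growth inhibition) was reported instead. Caspofungin and voriconazole were tested here; other controls came from earlier work.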

Compound	MIC [µM]
CCCCCCC(O)(Cn1cncn1)c1ccc(Cl)cc1 (centres undefined)	6.3 (≈ 1.94 µg/mL)
CCCCCC(O)(Cn1cncn1)c1ccc(F)cc1F (centres undefined)	0.81 (≈ 0.239 µg/mL)

Tested on: Candida parapsilosis
Assay: Antifungal activity against Candida parapsilosis ATCC 22019 incubated for 48 hrs by modified CLSI M27-A3 protocol based method
Format: functional
Conditions: Lodderomyces parapsilosis, ATCC 22019, 48 h; read-out: MIC100
In short: as §2

Compound	MIC [µM]
CCCCCCC(O)(Cn1cncn1)c1ccc(Cl)cc1 (centres undefined)	> 102
CCCCCC(O)(Cn1cncn1)c1ccc(F)cc1F (centres undefined)	< 0.1

Tested on: Aspergillus nidulans
Assay: Antifungal activity against Aspergillus nidulans ATCC 38163 incubated for 48 hrs by CLSI M38-A2 protocol based method
Format: functional
Conditions: ATCC 38163, 48 h, read-out: MIC100

Compound	MIC [µM]
CCCCCCC(O)(Cn1cncn1)c1ccc(Cl)cc1 (centres undefined)	12.7 (≈ 3.91 µg/mL)
CCCCCC(O)(Cn1cncn1)c1ccc(F)cc1F (centres undefined)	3.3 (≈ 0.975 µg/mL)

Tested on: not listed separately
Assay: Toxicity in human A549 cells assessed as reduction in cell viability incubated for 24 hrs by resazurin dye based assay
Conditions: not given
In short: (§3)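 Toxicity tested in the nucleated lines A549 and BEAS-2B to give EC50 values. Selectivity index is EC50 against the mammalian line divided by the MIC against a given fungal strain.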

Compound	EC50 at 24 h [µg/mL]
CCCCCCC(O)(Cn1cncn1)c1ccc(Cl)cc1 (centres undefined)	38 (≈ 123 µM)
CCCCCC(O)(Cn1cncn1)c1ccc(F)cc1F (centres undefined)	> 31.3

Tested on: not listed separately
Assay: Toxicity in human BEAS2B cells assessed as reduction in cell viability incubated for 24 hrs by resazurin dye based assay
Conditions: BEAS-2B cells
In short: as §3

Compound	EC50 at 24 h [µg/mL]
CCCCCCC(O)(Cn1cncn1)c1ccc(Cl)cc1 (centres undefined)	> 31.3
CCCCCC(O)(Cn1cncn1)c1ccc(F)cc1F (centres undefined)	> 31.3

Tested on: not listed separately
Assay: Hemolytic activity in mouse erythrocytes assessed as hemolysis level at 1.95 ug/ml incubated for 1 hr at 37 degC
Format: ADME, cell-based, Erythrocyte
Conditions: read-out: Activity
In short: (§4)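 Mouse erythrocytes incubated 1 h at 37 °C with test agents over 1.95 to 125 µg/mL. Percent lysis is read for each concentration.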

Compound	hemolysis at 1 h, 1.95 ug/ml [%]
CCCCCCC(O)(Cn1cncn1)c1ccc(Cl)cc1 (centres undefined)	0
CCCCCC(O)(Cn1cncn1)c1ccc(F)cc1F (centres undefined)	0

Tested on: not listed separately
Assay: Hemolytic activity in mouse erythrocytes assessed as hemolysis level at 3.9 ug/ml incubated for 1 hr at 37 degC
Format: ADME, cell-based, Erythrocyte
Conditions: read-out: Activity
In short: as §4

Compound	hemolysis at 1 h, 3.9 ug/ml [%]
CCCCCCC(O)(Cn1cncn1)c1ccc(Cl)cc1 (centres undefined)	0
CCCCCC(O)(Cn1cncn1)c1ccc(F)cc1F (centres undefined)	0

Tested on: not listed separately
Assay: Hemolytic activity in mouse erythrocytes assessed as hemolysis level at 7.8 ug/ml incubated for 1 hr at 37 degC
Format: ADME, cell-based, Erythrocyte
Conditions: read-out: Activity
In short: as §4

Compound	hemolysis at 1 h, 7.8 ug/ml [%]
CCCCCCC(O)(Cn1cncn1)c1ccc(Cl)cc1 (centres undefined)	0
CCCCCC(O)(Cn1cncn1)c1ccc(F)cc1F (centres undefined)	0

Tested on: not listed separately
Assay: Hemolytic activity in mouse erythrocytes assessed as hemolysis level at 31.3 ug/ml incubated for 1 hr at 37 degC
Format: ADME, cell-based, Erythrocyte
Conditions: read-out: Activity
In short: as §4

Compound	hemolysis at 1 h, 31.3 ug/ml [%]
CCCCCCC(O)(Cn1cncn1)c1ccc(Cl)cc1 (centres undefined)	9.5
CCCCCC(O)(Cn1cncn1)c1ccc(F)cc1F (centres undefined)	10.1

Tested on: not listed separately
Assay: Selectivity index, ratio of EC50 for toxicity in human BEAS2B cells to MIC50 for antifungal activity against Candida albicans ATCC 64124
Format: cell-based
Conditions: BEAS-2B cells, read-out: Selectivity Index
In short: (§5)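 Selectivity index is the EC50 against the mammalian line (A549 or BEAS-2B) divided by the MIC against the given fungal strain.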

Compound	selectivity ratio
CCCCCCC(O)(Cn1cncn1)c1ccc(Cl)cc1 (centres undefined)	1
CCCCCC(O)(Cn1cncn1)c1ccc(F)cc1F (centres undefined)	4

Tested on: not listed separately
Assay: Selectivity index, ratio of EC50 for toxicity in human BEAS2B cells to MIC100 for antifungal activity against Candida albicans ATCC 10231
Format: cell-based
Conditions: BEAS-2B cells, read-out: Selectivity Index
In short: as §5

Compound	selectivity ratio
CCCCCCC(O)(Cn1cncn1)c1ccc(Cl)cc1 (centres undefined)	16
CCCCCC(O)(Cn1cncn1)c1ccc(F)cc1F (centres undefined)	16

Tested on: not listed separately
Assay: Selectivity index, ratio of EC50 for toxicity in human A549 cells to MIC50 for antifungal activity against Candida albicans ATCC 64124
Format: cell-based
Conditions: read-out: Selectivity Index
In short: as §5

Compound	selectivity ratio
CCCCCCC(O)(Cn1cncn1)c1ccc(Cl)cc1 (centres undefined)	1
CCCCCC(O)(Cn1cncn1)c1ccc(F)cc1F (centres undefined)	4

Tested on: not listed separately
Assay: Selectivity index, ratio of EC50 for toxicity in human A549 cells to MIC50 for antifungal activity against ITC and FLC-susceptible Candida albicans ATCC MYA-2876
Format: cell-based
Conditions: read-out: Selectivity Index
In short: as §5

Compound	selectivity ratio
CCCCCCC(O)(Cn1cncn1)c1ccc(Cl)cc1 (centres undefined)	5
CCCCCC(O)(Cn1cncn1)c1ccc(F)cc1F (centres undefined)	4

Tested on: not listed separately
Assay: Selectivity index, ratio of EC50 for toxicity in human BEAS2B cells to MIC50 for antifungal activity against ITC and FLC-susceptible Candida albicans ATCC MYA-2876
Format: cell-based
Conditions: BEAS-2B cells, read-out: Selectivity Index
In short: (§6)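 Ratio of the compound's EC50 against BEAS-2B cells to its MIC against the named C. albicans strain. […] For C. albicans strains other than ATCC 10231, trailing growth meant MIC-2 was taken, meaning 50% growth inhibition.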

Compound	selectivity ratio
CCCCCCC(O)(Cn1cncn1)c1ccc(Cl)cc1 (centres undefined)	4
CCCCCC(O)(Cn1cncn1)c1ccc(F)cc1F (centres undefined)	4

Tested on: not listed separately
Assay: Selectivity index, ratio of EC50 for toxicity in human A549 cells to MIC50 for antifungal activity against ITC and FLC-resistant Candida albicans ATCC MYA-90819
Format: cell-based
Conditions: read-out: Selectivity Index
In short: as §5

Compound	selectivity ratio
CCCCCCC(O)(Cn1cncn1)c1ccc(Cl)cc1 (centres undefined)	10
CCCCCC(O)(Cn1cncn1)c1ccc(F)cc1F (centres undefined)	8

Tested on: not listed separately
Assay: Selectivity index, ratio of EC50 for toxicity in human BEAS2B cells to MIC50 for antifungal activity against ITC and FLC-susceptible Candida albicans ATCC MYA-2310
Format: cell-based
Conditions: BEAS-2B cells, read-out: Selectivity Index
In short: as §6

Compound	selectivity ratio
CCCCCCC(O)(Cn1cncn1)c1ccc(Cl)cc1 (centres undefined)	1
CCCCCC(O)(Cn1cncn1)c1ccc(F)cc1F (centres undefined)	4

Tested on: not listed separately
Assay: Selectivity index, ratio of EC50 for toxicity in human A549 cells to MIC50 for antifungal activity against ITC and FLC-resistant Candida albicans ATCC 1237
Format: cell-based
Conditions: read-out: Selectivity Index
In short: as §5

Compound	selectivity ratio
CCCCCCC(O)(Cn1cncn1)c1ccc(Cl)cc1 (centres undefined)	10
CCCCCC(O)(Cn1cncn1)c1ccc(F)cc1F (centres undefined)	4

Tested on: not listed separately
Assay: Selectivity index, ratio of EC50 for toxicity in human BEAS2B cells to MIC50 for antifungal activity against ITC and FLC-resistant Candida albicans ATCC 1237
Format: cell-based
Conditions: BEAS-2B cells, read-out: Selectivity Index
In short: as §5

Compound	selectivity ratio
CCCCCCC(O)(Cn1cncn1)c1ccc(Cl)cc1 (centres undefined)	8
CCCCCC(O)(Cn1cncn1)c1ccc(F)cc1F (centres undefined)	4

Tested on: not listed separately
Assay: Selectivity index, ratio of EC50 for toxicity in human A549 cells to MIC50 for antifungal activity against ITC and FLC-resistant Candida albicans ATCC MYA-1003
Format: cell-based
Conditions: read-out: Selectivity Index
In short: as §5

Compound	selectivity ratio
CCCCCCC(O)(Cn1cncn1)c1ccc(Cl)cc1 (centres undefined)	19
CCCCCC(O)(Cn1cncn1)c1ccc(F)cc1F (centres undefined)	16

Tested on: not listed separately
Assay: Selectivity index, ratio of EC50 for toxicity in human BEAS2B cells to MIC50 for antifungal activity against ITC and FLC-resistant Candida albicans ATCC MYA-1003
Format: cell-based
Conditions: BEAS-2B cells, read-out: Selectivity Index
In short: as §5

Compound	selectivity ratio
CCCCCCC(O)(Cn1cncn1)c1ccc(Cl)cc1 (centres undefined)	16
CCCCCC(O)(Cn1cncn1)c1ccc(F)cc1F (centres undefined)	16

Tested on: not listed separately
Assay: Selectivity index, ratio of EC50 for toxicity in human BEAS2B cells to MIC50 for antifungal activity against Candida glabrata ATCC 2001
Format: cell-based
Conditions: BEAS-2B cells, read-out: Selectivity Index
In short: as §5

Compound	selectivity ratio
CCCCCCC(O)(Cn1cncn1)c1ccc(Cl)cc1 (centres undefined)	1
CCCCCC(O)(Cn1cncn1)c1ccc(F)cc1F (centres undefined)	4

Tested on: not listed separately
Assay: Selectivity index, ratio of […] for toxicity in human BEAS2B cells to MIC50 for antifungal activity against Aspergillus flavus ATCC MYA-3631
Format: cell-based
Conditions: BEAS-2B cells, read-out: Selectivity Index

Compound	selectivity ratio
CCCCCCC(O)(Cn1cncn1)c1ccc(Cl)cc1 (centres undefined)	1
CCCCCC(O)(Cn1cncn1)c1ccc(F)cc1F (centres undefined)	2

Tested on: not listed separately
Assay: Selectivity index, ratio of […] for toxicity in human A549 cells to MIC50 for antifungal activity against Aspergillus nidulans ATCC 38163
Format: cell-based
Conditions: read-out: Selectivity Index

Compound	selectivity ratio
CCCCCCC(O)(Cn1cncn1)c1ccc(Cl)cc1 (centres undefined)	10
CCCCCC(O)(Cn1cncn1)c1ccc(F)cc1F (centres undefined)	32

Tested on: not listed separately
Assay: in vitro
Conditions: mouse, mouse erythrocytes

Compound	hemolysis at 1 h, 62.5 ug/ml [%]
CCCCCCC(O)(Cn1cncn1)c1ccc(Cl)cc1 (centres undefined)	83.9
CCCCCC(O)(Cn1cncn1)c1ccc(F)cc1F (centres undefined)	25.2

Tested on: not listed separately
Assay: Selectivity index, ratio of EC50 for toxicity in human A549 cells to MIC50 for antifungal activity against Candida krusei ATCC 6258
Conditions: not given

Compound	selectivity ratio
CCCCCCC(O)(Cn1cncn1)c1ccc(Cl)cc1 (centres undefined)	19
CCCCCC(O)(Cn1cncn1)c1ccc(F)cc1F (centres undefined)	130

Tested on: not listed separately
Assay: Selectivity index, ratio of EC50 for toxicity in human BEAS2B cells to MIC50 for antifungal activity against Candida krusei ATCC 6258
Conditions: BEAS-2B cells

Compound	selectivity ratio
CCCCCCC(O)(Cn1cncn1)c1ccc(Cl)cc1 (centres undefined)	16
CCCCCC(O)(Cn1cncn1)c1ccc(F)cc1F (centres undefined)	130

Tested on: not listed separately
Assay: Selectivity index, ratio of EC50 for toxicity in human A549 cells to MIC for antifungal activity against Candida parapsilosis ATCC 22019
Conditions: not given

Compound	selectivity ratio
CCCCCCC(O)(Cn1cncn1)c1ccc(Cl)cc1 (centres undefined)	1
CCCCCC(O)(Cn1cncn1)c1ccc(F)cc1F (centres undefined)	1040

Source: ChEMBL document CHEMBL4265871, “Novel alkylated azoles as potent antifungals” (Eur J Med Chem, 2017)
